{"source": "ChEMBL document CHEMBL2150957", "about": "“Substrate-Selective Inhibition of Cyclooxygenase-2: Development and Evaluation of Achiral Profen Probes” (ACS Med Chem Lett, 2012)", "key": {"[1]": {"biological_target": "T1, Prostaglandin G/H synthase 2 (Mus musculus) (UniProt Q05769)", "T1 sequence (whole entry)": "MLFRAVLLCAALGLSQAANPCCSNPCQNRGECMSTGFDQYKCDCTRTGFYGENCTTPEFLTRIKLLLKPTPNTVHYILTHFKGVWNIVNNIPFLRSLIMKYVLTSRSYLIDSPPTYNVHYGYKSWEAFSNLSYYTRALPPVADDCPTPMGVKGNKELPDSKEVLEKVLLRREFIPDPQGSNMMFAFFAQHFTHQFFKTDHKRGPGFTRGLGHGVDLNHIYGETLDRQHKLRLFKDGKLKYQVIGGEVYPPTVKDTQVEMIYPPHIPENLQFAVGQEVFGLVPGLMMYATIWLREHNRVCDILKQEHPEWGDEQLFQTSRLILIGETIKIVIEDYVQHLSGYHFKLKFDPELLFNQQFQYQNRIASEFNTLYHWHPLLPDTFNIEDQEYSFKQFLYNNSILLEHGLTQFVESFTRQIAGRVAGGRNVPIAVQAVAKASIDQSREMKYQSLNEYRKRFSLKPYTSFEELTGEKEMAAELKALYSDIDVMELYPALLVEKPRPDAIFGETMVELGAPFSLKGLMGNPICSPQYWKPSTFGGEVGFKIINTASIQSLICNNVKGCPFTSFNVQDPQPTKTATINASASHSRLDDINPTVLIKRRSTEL", "test": "Inhibition of mouse COX2-mediated arachidonic acid oxygenation at 10 uM preincubated for 3 mins before […] measured after 30 seconds", "procedure,_shortened": "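Purified murine COX-2 (40 nM) preincubated 3 min with inhibitor (10 μM) in DMSO, with a solvent control. Arachidonic acid (5 μM) then added and reacted 30 s at 37 °C. Percent inhibition of AA oxygenation. Mean ± standard deviation, n = 6.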"}, "[2]": {"biological_target": "T1, Prostaglandin G/H synthase 2 (Mus musculus)", "test": "Inhibition of COX2-mediated arachidonic acid oxygenation in LPS/IFN-gamma-stimulated mouse RAW264.7 cells assessed as AA to PGE2/PGD2 conversion at 25 uM treated 2 hrs after LPS/IFN-gamma stimulation measured after 6 hrs", "type": "cell-based", "procedure,_shortened": "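RAW 264.7 macrophages stimulated with lipopolysaccharide and interferon γ to generate endogenous AA and 2-AG. Inhibitor added to the medium at varying doses 2 h after stimulation. Medium collected 6 h after stimulation; prostaglandin levels quantified by LC-MS-MS.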"}, "[3]": {"biological_target": "T1, Prostaglandin G/H synthase 2 (Mus musculus)", "test": "Inhibition of mouse COX2-mediated 2-arachidonoylglycerol oxygenation at 10 uM preincubated for 3 mins before 2-arachidonoylglycerol addition measured after 30 seconds relative to control", "procedure,_shortened": "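Purified murine COX-2 (40 nM) preincubated 3 min with inhibitor in DMSO, with a solvent control. 2-AG (5 μM) then added and reacted 30 s at 37 °C. Value is the maximum inhibition at 10 μM inhibitor. Mean ± standard deviation, n = 6.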"}, "[4]": {"test": "Plasma concentration in C57BL/6 mouse at 10 mg/kg, ip after 2 hrs", "type": "ADME, organism-based", "design": "dose 10 mg/kg, route intraperitoneal", "procedure,_shortened": "(§1)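 Single i.p. injection in C57BL/6 mice. Blood sampled at 1, 2 and 4 h after dosing and plasma compound concentration measured. n = 3 at 1 h, 2 at 2 h, 3 at 4 h.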"}, "Plasma": {"test_system": "Plasma", "test": "Metabolic stability of the compound in C57BL/6 mouse plasma assessed as parent compound level at 10 mg/kg, ip after 16 hrs", "type": "ADME, organism-based", "design": "dose 10 mg/kg, route intraperitoneal", "conditions": "in vivo", "procedure,_shortened": "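Blood collected at 72 h, i.e. 16 h after the last injection. Plasma analysed for the dosed compound and, where applicable, its stereoinversion product (S)-flurbiprofen.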"}, "[5]": {"test": "Plasma concentration in C57BL/6 mouse at 10 mg/kg, ip after 4 hrs", "type": "ADME, organism-based", "design": "dose 10 mg/kg, route intraperitoneal", "procedure,_shortened": "as §1"}, "[6]": {"test": "Plasma concentration in C57BL/6 mouse at 10 mg/kg, ip after 1 hr", "type": "ADME, organism-based", "design": "dose 10 mg/kg, route intraperitoneal", "procedure,_shortened": "as §1"}}, "data": [{"smiles": "O=C(O)Cc1cccc(C(=O)c2ccccc2)c1", "values": [{"measurement": "inhibition", "setting": "[1]", "value": 10, "unit": "%"}]}, {"smiles": "CC(C)Cc1ccc(CC(=O)O)cc1", "values": [{"measurement": "inhibition", "setting": "[1]", "value": 14, "unit": "%"}]}, {"smiles": "CC(C)(C(=O)O)c1ccc(-c2ccccc2)c(F)c1", "values": [{"measurement": "inhibition", "setting": "[2]", "value": 40, "unit": "%"}, {"measurement": "inhibition", "setting": "[1]", "value": 5, "unit": "%"}]}, {"smiles": "CC(C)Cc1ccc(C(C)(C)C(=O)O)cc1", "values": [{"measurement": "inhibition", "setting": "[1]", "value": 5, "unit": "%"}, {"measurement": "Imax", "setting": "[3]", "value": 5, "unit": "%"}]}, {"smiles": "CC(C)(C(=O)O)c1cccc(Oc2ccccc2)c1", "values": [{"measurement": "inhibition", "setting": "[1]", "value": 17, "unit": "%"}, {"measurement": "Imax", "setting": "[3]", "value": 65, "unit": "%"}]}, {"smiles": "O=C(O)C1(c2cccc(Oc3ccccc3)c2)CC1", "values": [{"measurement": "inhibition", "setting": "[1]", "value": 15, "unit": "%"}]}, {"smiles": "COc1ccc2cc(C(C)(C)C(=O)O)ccc2c1", "values": [{"measurement": "inhibition", "setting": "[1]", "value": 7, "unit": "%"}, {"measurement": "Imax", "setting": "[3]", "value": 12, "unit": "%"}]}, {"smiles": "CC(C)Cc1ccc(C2(C(=O)O)CC2)cc1", "values": [{"measurement": "inhibition", "setting": "[1]", "value": 10, "unit": "%"}, {"measurement": "Imax", "setting": "[3]", "value": 45, "unit": "%"}]}, {"smiles": "O=C(O)Cc1cccc(Oc2ccccc2)c1", "values": [{"measurement": "inhibition", "setting": "[1]", "value": 24, "unit": "%"}, {"measurement": "Imax", "setting": "[3]", "value": 68, "unit": "%"}]}, {"smiles": "O=C(c1ccccc1)c1cccc(C2(C(=O)O)CC2)c1", "values": [{"measurement": "inhibition", "setting": "[1]", "value": 10, "unit": "%"}, {"measurement": "Imax", "setting": "[3]", "value": 75, "unit": "%"}]}, {"smiles": "O=C(O)C1(c2ccc(-c3ccccc3)c(F)c2)CC1", "values": [{"measurement": "inhibition", "setting": "[2]", "value": 55, "unit": "%"}, {"measurement": "inhibition", "setting": "[1]", "value": 0, "unit": "%"}, {"measurement": "Imax", "setting": "[3]", "value": 87, "unit": "%"}]}, {"smiles": "O=C(O)Cc1ccc(-c2ccccc2)c(F)c1", "note": "[DESMETHYLFLURBIPROFEN]", "values": [{"measurement": "inhibition", "setting": "[1]", "value": 7, "unit": "%"}, {"measurement": "concentration at 2 h", "setting": "[4]", "value": 50, "unit": "µM"}, {"measurement": "Stability", "setting": "Plasma", "value": "Unstable"}, {"measurement": "concentration at 4 h", "setting": "[5]", "value": 6, "unit": "µM"}, {"measurement": "concentration at 1 h", "setting": "[6]", "value": 68, "unit": "µM"}]}, {"smiles": "CC(C)(C(=O)O)c1cccc(C(=O)c2ccccc2)c1", "values": [{"measurement": "inhibition", "setting": "[1]", "value": 32, "unit": "%"}]}, {"smiles": "COc1ccc2cc(CC(=O)O)ccc2c1", "values": [{"measurement": "inhibition", "setting": "[1]", "value": 16, "unit": "%"}]}, {"smiles": "COc1ccc2cc(C3(C(=O)O)CC3)ccc2c1", "values": [{"measurement": "inhibition", "setting": "[1]", "value": 6, "unit": "%"}, {"measurement": "Imax", "setting": "[3]", "value": 77, "unit": "%"}]}]}
